Assay results published in ChEMBL document CHEMBL1149768, “Novel Pd(II) complexes of 1-N-substituted 3-phenyl-2-pyrazoline derivatives and evaluation of antiamoebic activity” (Eur J Med Chem, 2008).

test system: Entamoeba histolytica; experiment: Antiamoebic activity against Entamoeba histolytica HM1 IMSS after 72 hrs by serial dilution method; type: functional, organism-based
In short: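 Compounds were dissolved in DMSO and diluted in medium to 1 mg/mL, then to 0.1 mg/mL, with two-fold serial dilutions in microplate wells. Metronidazole was the standard. Each well got 1.7 × 10⁴ trophozoites, was gassed with N₂ and held at 37 °C for 72 h. Plates were methanol-fixed, eosin-stained and solubilised in 0.1 N NaOH, and OD was read at 490 nm. IC50 came from linear regression of % inhibition versus log dose.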

Row | Structure (SMILES) | IC50 [µM]
1 | CC1CN(C(N)=S)N=C1c1ccccc1 (stereo not given) | 10.3
2 | Cc1ccccc1NC(=S)N1CC(C)C(c2ccccc2)=N1 (stereo not given) | 4.57
3 | CC1CN(C(=S)NCc2ccccc2Cl)N=C1c1ccccc1 (stereo not given) | 4.62
4 | CC1CN(C(=S)N2CCN(c3ccccc3)CC2)N=C1c1ccccc1 (stereo not given) | 8.69
5 | CC(C)CNC(=S)N1CC(C)C(c2ccccc2)=N1 (stereo not given) | 9.13
6 | CC1CN(C(=S)NC2CCCC2)N=C1c1ccccc1 (stereo not given) | 8.75
7 | CC(C)NC(=S)N1CC(C)C(c2ccccc2)=N1 (stereo not given) | 15.2
8 | CCCCNC(=S)N1CC(C)C(c2ccccc2)=N1 (stereo not given) | 4.32
9 | CC1CN(C(=S)NC2CCCCC2)N=C1c1ccccc1 (stereo not given) | 6.63
10 | CC1CN(C(=S)NC2CCCCCCC2)N=C1c1ccccc1 (stereo not given) | 2.32
